The values below come from PubChem BioAssay.

Test [1] in a line: inhibitors of TNFa-induced NFkB p65 translocation, primary screen, imaging, HUVEC, MLSMR starter and 10KST1 sets (AID 438;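 active = inhibition above 20% together with a positive visual image hit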;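 also: compound added about 3h40 before a 20 min TNFalpha stimulation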;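 as to inhibition: signal is the nuclear over cytoplasmic p65 intensity ratio per well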). To be noted: HUVEC TNFa-induced p65 nuclear translocation; cell count: measured here: nuclei count (cytotoxicity indicator), at 2.08 µM; inhibition: at 2 µM, stronger effect = higher value, 0% TNFa-plus-vehicle, 100% no-TNFa wells.
The nature of test [2]: inhibitors of E-selectin induction by TNFa, primary screen, imaging, HUVEC, immunofluorescence, MLSMR starter and 10KST1 sets (AID 487;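 active = visually confirmed hit in the image check and inhibition above 20%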;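 as to inhibition: signal is fraction of cell area covered by stained E-selectin grains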;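 as to nuclei count: 100% = median nuclei count of all wells on the same plate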). The following applies: HUVEC TNFalpha-induced E-selectin immunofluorescence imaging, at 2 µM; inhibition: stronger effect = higher value; nuclei count: measured here: cell number, toxicity.
Test [3] is described as follows: DUSP6 inhibitors restoring Erk phosphorylation by chemical complementation, primary imaging in DUSP6-transfected HeLa (AID 609;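 active = compounds giving at least 50% inhibition in the cell-based MKP-3 phosphatase rescue imaging test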;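 as to inhibition: phospho-Erk level distribution per well compared with pooled transfected vehicle control wells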). The following applies: HeLa MKP-3 transfected, phospho-Erk imaging KS statistic, at 10 µM, cells stimulated with TPA for 15 min.
The target in test [4] is Dual specificity protein phosphatase 6 (Homo sapiens) (UniProt Q16828). The test is described as above. The following applies: HeLa MKP-3 transfected, phospho-Erk imaging KS statistic; at 10 µM; stronger effect = higher value; cells stimulated with TPA for 15 min.
Test [5] concerns the target Voltage-gated potassium channel subunit beta-2 (Rattus norvegicus) (UniProt P62483). As to the kind of experiment: KvBeta enzyme negative modulators, primary screen, biochemical, NADPH fluorescence (AID 622;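 active = fluorescence slope higher than the sample average by over 3 SD, cut at about -0.22 in these data, passing the limit was not always enough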;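 also: slope of raw intensity against log time taken from 70 to 1610 s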). The following applies: recombinant KvBeta, 4-cyanobenzaldehyde reduction, at 10 µM, stronger effect = higher value.
Test [6] has the same target. As to the kind of experiment: KvBeta positive modulators, primary screen, biochemical, NADPH fluorescence (AID 623;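 active = NADPH fluorescence slope more negative than the mean of all samples by about 3 SD, 99.7% confidence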;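 also: fluorescence intensity change per second fitted from 20 to 320 s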). To be noted: Recombinant KvBeta, NADPH fluorescence decrease slope, 10 min; at 10 µM; stronger effect = lower value.
For test [7], the target named is Alpha-2C adrenergic receptor (Homo sapiens) (UniProt P18825). As to the kind of experiment: modulators of alpha2C/GIRK thallium flux, primary screen, cell-based, HEK293 alpha2C/GIRK1/2 (AID 624;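 active = fluorescence slope after compound addition differing from the mean of all screened samples at 99.7% confidence, in either direction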;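 also: slope of fluorescence ratio to pre-addition baseline per second over 15 to 24 s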). To be noted: thallium flux BTC fluorescence, at 10 µM, actives lie on both sides.
Test [8] is described as follows: inhibitors of larval lipid processing in zebrafish, primary screen, whole organism, PED6 fluorescence, gall bladder and intestine (AID 686).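 Also: larvae 5 to 7 days old with five fish per well; signal comes from phospholipase A2 cleavage of quenched PED6 carried via bile; overnight exposure to compound and PED6 before scoring.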 To be noted: Zebrafish larvae PED6 lipid processing, fluorescence scoring; screened at 20 µM (by protocol). The method, boiled down:
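System: live zebrafish larvae aged 5-7 days, whole organism; measure: graded gall bladder and intestinal fluorescence inhibition per well; incubation: overnight exposure; reagent: ingested quenched lipid PED6 at 100 nM; signal: By-eye fluorescence microscopy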

The nature of test [9]: inhibitors of Chlamydomonas gravitaxis, primary screen, whole organism, Chlamydomonas reinhardtii, WT vs cilia-less mutant, absorbance, 96-well (AID 463189;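 active = inhibition at or above 50% relative to wild type and mutant plate controls; inactive = inhibition below 50%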;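 also: 0% = wild type cc124 cells in DMSO and 100% = ciliumless bld1 mutant cells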). The following applies: OD600 absorbance, 2 days, at 10 µM, stronger effect = higher value.
[10] abbreviates: measured here: cell density z-score.
The mark [11] stands for this setting: measured here: nuclear c-Myc green intensity z-score.
Setting [12] is: measured here: nuclear pErk red intensity z-score, stronger effect = higher value.

Activity calls are given as the source filed them.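 The calls were made as follows, unless noted: active = a full or partial loss of lipid-probe fluorescence in the fish gall bladder, intestine or both, judged by eye; inactive = no fluorescence loss, or compound toxic to the fish.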

Sequence of Alpha-2C adrenergic receptor (Homo sapiens) (P18825 whole entry, looked up): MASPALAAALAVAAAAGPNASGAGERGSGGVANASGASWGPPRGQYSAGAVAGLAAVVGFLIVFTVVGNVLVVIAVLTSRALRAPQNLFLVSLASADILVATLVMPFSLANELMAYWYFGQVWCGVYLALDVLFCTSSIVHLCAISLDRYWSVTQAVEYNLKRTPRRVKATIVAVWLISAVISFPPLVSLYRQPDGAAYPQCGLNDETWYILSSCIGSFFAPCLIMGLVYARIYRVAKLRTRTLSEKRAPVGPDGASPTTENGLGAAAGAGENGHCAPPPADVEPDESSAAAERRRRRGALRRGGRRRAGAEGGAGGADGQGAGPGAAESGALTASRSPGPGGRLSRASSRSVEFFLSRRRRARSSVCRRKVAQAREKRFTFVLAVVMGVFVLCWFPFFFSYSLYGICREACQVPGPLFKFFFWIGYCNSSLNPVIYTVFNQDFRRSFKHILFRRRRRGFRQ
Sequence of Voltage-gated potassium channel subunit beta-2 (Rattus norvegicus) (P62483 whole entry, looked up): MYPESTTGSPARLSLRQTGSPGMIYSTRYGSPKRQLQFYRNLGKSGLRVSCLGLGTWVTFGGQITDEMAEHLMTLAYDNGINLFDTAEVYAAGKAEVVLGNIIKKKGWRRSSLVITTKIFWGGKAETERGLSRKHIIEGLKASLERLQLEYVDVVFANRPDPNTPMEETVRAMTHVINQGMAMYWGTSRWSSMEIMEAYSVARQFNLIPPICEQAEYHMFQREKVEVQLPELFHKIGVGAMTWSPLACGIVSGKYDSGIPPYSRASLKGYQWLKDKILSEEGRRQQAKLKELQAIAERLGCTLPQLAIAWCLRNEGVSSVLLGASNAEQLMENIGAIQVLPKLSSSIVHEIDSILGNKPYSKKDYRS
Sequence of Dual specificity protein phosphatase 6 (Homo sapiens) (Q16828 whole entry, looked up): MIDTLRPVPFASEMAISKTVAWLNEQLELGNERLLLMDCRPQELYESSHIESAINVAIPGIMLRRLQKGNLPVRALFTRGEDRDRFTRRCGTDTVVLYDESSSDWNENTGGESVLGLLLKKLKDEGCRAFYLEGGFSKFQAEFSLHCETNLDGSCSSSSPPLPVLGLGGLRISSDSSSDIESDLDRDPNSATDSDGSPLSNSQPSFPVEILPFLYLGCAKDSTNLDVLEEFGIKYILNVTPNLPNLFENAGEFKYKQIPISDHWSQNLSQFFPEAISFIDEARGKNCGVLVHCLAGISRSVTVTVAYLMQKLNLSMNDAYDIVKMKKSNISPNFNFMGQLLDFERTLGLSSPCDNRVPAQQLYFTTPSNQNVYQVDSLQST

As a reminder, the inhibition is the relative decrease from the control value, in per cent. In the case of `CSc1nnc(C)c(=O)[nH]1`, the cell count in [1] came out at 627. Further, the inhibition in [1] is 3.2% (inactive); in [2], -23.8% (inactive); in test [4], -1.12% (inactive); in [9], 6% (inactive). The compound further returned a nuclei count in [2] of 149%. For the same compound, the figures for the z-score in [3] (setting [10]), in test [3] (setting [11]) and in [3] (setting [12]) were 0.361, -1.1 and -0.0421, respectively. Besides, in test [5], the fluorescence slope was -0.463 (inactive). In test [6], the NADPH fluorescence slope is -0.000266 (inactive). Moreover, the slope in test [7] was 0.00552 (inactive). In addition, the outcome in test [8] was inactive.
Consider `Cc1ccc(NC(=O)CSC2=C(C#N)C(c3ccco3)C3=C(CCCC3=O)N2)cc1` (stereo unspecified), for which the cell count in test [1] came to 382. For the same compound, the inhibition in [1] is 1.6% (inactive); in test [2], -118% (inactive); in test [4], -0.584% (inactive); in test [9], 32.7% (inactive). In test [2], this compound gave a nuclei count of 144%. Moreover, the z-score in [3] (setting [10]) was 1.1; in test [3] (setting [11]), -0.193; in [3] (setting [12]) it was -0.0699. Further, the fluorescence slope in test [5] was -0.438 (inactive). Further, the NADPH fluorescence slope in test [6] was -5.7e-07 (inactive). Moreover, the slope in [7] was 0.00635 (inactive). In addition, the compound was classed as inactive in test [8].
For the compound `COC(=O)C1=C(N)Oc2cc(C)oc(=O)c2C1c1ccncc1` (stereo unspecified), the cell count in test [1] amounted to 346. The inhibition in [1] is -2.7% (inactive); in [2], 29.3% (inactive); in test [4], -2.59% (inactive); in [9], 28.1% (inactive). This compound also gave a nuclei count in [2] of 149%. Moreover, the figures for the z-score in test [3] (setting [10]), in [3] (setting [11]) and in test [3] (setting [12]) were -0.595, -0.189 and 1.46, respectively. The fluorescence slope in [5] was -0.404 (inactive). Also, the NADPH fluorescence slope in test [6] was -0.000149 (inactive). Besides, in test [7], the slope was 0.00558 (inactive). In addition, in [8], the outcome was “active; weak signal in gallbladder and intestine”.
As for `CC1CN(C2CCN(S(=O)(=O)Cc3ccccc3)CC2)CC(C)O1` (stereo unspecified), in test [1], the cell count is 355. In addition, the inhibition in test [1] was -15.2% (inactive); in test [2] it was -254% (inactive); in [4], 5.57% (inactive); in test [9], 32.6% (inactive). The compound also yielded a nuclei count in test [2] of 179%. Further, the z-score was 0.356 in test [3] (setting [10]), 0.313 in test [3] (setting [11]) and 0.176 in test [3] (setting [12]). In addition, in [5], the fluorescence slope was -0.391 (inactive). Moreover, the NADPH fluorescence slope in [6] was -1.6e-05 (inactive). Further, in test [7], the slope was 0.00538 (inactive). The call in [8] was inactive.
Turning to `CCCCCCn1c(C(C)O)nc2ccccc21` (stereo unspecified), the cell count in test [1] was 528. The inhibition in test [1] was -16.2% (inactive); in [2] it was -111% (inactive); in test [4], 11.9% (inactive); in test [9], 28% (inactive). Further, the nuclei count in test [2] was determined as 156%. The z-score in [3] (setting [10]) is 1.01; in test [3] (setting [11]), -0.165; in test [3] (setting [12]), -1.61. The fluorescence slope in test [5] is -0.5 (inactive). In test [6], the NADPH fluorescence slope was -5.9e-05 (inactive). Also, the slope in [7] was 0.0045 (inactive). For the same compound, the outcome in [8] is “inactive; toxic”.
As to `O=C(c1cncc(Br)c1)N1CCCc2ccccc21`, in test [1], the cell count came out at 517. Besides, the inhibition in test [1] was -1.1% (inactive); in test [2], 51.3% (inactive); in test [4], -7.86% (inactive); in test [9] it was -3.67% (inactive). Moreover, the nuclei count in [2] was 97.5%. Moreover, the values for the z-score in test [3] (setting [10]), in test [3] (setting [11]) and in test [3] (setting [12]) were 0.808, -0.814 and -0.316, respectively. Also, in test [5], the fluorescence slope was -0.448 (inactive). For the same compound, the NADPH fluorescence slope in test [6] is -1.4e-05 (inactive). Also, the slope in test [7] is 0.00474 (inactive). Moreover, the compound was called inactive in test [8].
Take `N/C(CCN1CCCCC1)=N/O`: in [1], the cell count came out at 582. The inhibition in test [1] was -29.9% (inactive); in test [2] it was 25.5% (inactive); in test [4] it was -4.27% (inactive); in test [9], 12.2% (inactive). For the same compound, the nuclei count in test [2] was found to be 169%. Further, the figures for the z-score in [3] (setting [10]), in test [3] (setting [11]) and in [3] (setting [12]) were 0.685, -0.291 and -0.968, respectively. Also, in test [5], the fluorescence slope was -0.418 (inactive). Further, in test [6], the NADPH fluorescence slope was -9.2e-06 (inactive). In [7], the slope was 0.00552 (inactive). Moreover, the outcome in test [8] was inactive.
